TRPC4 agonist – activators of mouse TRPC4 channel; B-score at 10 µM; HEK293 TRPC4beta/mu-opioid, Fluo4 calcium fluorescence; stronger effect = higher value; 0.49% of 310,000 active;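 active = B-score above 5 SD of library B-scores, and initial fluorescence ratio not above library mean plus 5 SD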;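 note: positive B-score marks a calcium rise read as TRPC4 activation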
Target sequence (Q9QUQ5 whole entry, looked up): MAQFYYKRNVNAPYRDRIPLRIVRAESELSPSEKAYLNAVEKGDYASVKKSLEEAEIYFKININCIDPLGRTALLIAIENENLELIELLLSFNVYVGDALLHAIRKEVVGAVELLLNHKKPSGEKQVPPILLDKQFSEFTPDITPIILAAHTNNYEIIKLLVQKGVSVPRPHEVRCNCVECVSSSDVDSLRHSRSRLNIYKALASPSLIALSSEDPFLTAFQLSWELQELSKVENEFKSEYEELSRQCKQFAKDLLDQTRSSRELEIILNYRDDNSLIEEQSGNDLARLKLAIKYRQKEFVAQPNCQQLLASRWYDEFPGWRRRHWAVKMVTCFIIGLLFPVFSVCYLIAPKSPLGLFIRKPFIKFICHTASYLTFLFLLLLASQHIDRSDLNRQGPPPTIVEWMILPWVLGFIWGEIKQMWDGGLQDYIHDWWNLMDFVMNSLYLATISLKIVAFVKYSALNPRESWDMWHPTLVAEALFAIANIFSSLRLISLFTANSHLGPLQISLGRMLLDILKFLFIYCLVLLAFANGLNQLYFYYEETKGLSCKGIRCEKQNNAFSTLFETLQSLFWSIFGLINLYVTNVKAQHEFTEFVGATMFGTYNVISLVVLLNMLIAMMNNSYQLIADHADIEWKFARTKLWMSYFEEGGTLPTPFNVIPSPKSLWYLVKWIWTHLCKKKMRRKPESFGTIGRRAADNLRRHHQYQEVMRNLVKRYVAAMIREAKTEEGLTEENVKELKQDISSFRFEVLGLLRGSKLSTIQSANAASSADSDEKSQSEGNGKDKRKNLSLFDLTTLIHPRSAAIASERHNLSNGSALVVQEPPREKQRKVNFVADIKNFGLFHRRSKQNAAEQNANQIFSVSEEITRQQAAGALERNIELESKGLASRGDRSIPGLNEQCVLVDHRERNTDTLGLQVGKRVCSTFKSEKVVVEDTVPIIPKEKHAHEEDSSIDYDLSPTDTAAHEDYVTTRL
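System: HEK293 cells stably co-expressing mouse TRPC4beta and mu-opioid receptor; Schedule: Fluo4 dye loading 45 min at room temperature, 110 s recording; Detection: Fluo4 fluorescence, kinetic; Evaluation: B-scored integrated calcium fluorescence ratio; Controls: buffer (low) and maximal DAMGO (high).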
TRPC6 activator – activators of mouse TRPC6 channel | 0.13% of 310,000 active | AID 2550 | B-score at 10 µM | HEK293-TRPC6 membrane potential dye fluorescence; stronger effect = higher value;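 active = B-score of the integrated fluorescence ratio above library mean plus 3 SD, and starting fluorescence ratio within library mean plus 5 SD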;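 note: higher score means more depolarization so channel activation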
Kir21 inh – blocks the mouse Kir2.1 inward-rectifier potassium channel; P35561; HEK293-Kir2.1, FluxOR thallium flux fluorescence; stronger effect = lower value; B-score at 10 µM; 0.85% of 310,000 active;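 active = fluorescence ratio B-score at or below minus 3 SD of library scores, with starting-brightness B-score within 2 SD, cut at about -4.2 in these data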;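 note: channel flux triggered by added potassium and thallium sulfate stimulus; B-score of peak minus minimum fluorescence over baseline after thallium stimulus; more negative B-score means stronger Kir2.1 block with less thallium influx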
TRPC6 inhibitor – blocks the mouse TRPC6 cation channel | B-score at 10 µM | HEK293-TRPC6, membrane potential dye, ACh-evoked depolarization; stronger effect = lower value | 1.1% of 310,000 active;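 active = B-score under library mean minus 3 SD, initial fluorescence not abnormally high, positive integrated signal ratio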;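 note: B-score derived from integrated fluorescence ratio over the kinetic read; more negative B-score means stronger inhibition of depolarization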
TRPC4 inh – blocks the mouse TRPC4 cation channel | HEK293 TRPC4beta/mu-opioid, DAMGO-evoked Fluo4 calcium flux; stronger effect = lower value | B-score at 10 µM | 0.39% of 300,000 active | AID 2247;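 active = B-score over 3 SD under the library average, no early fluorescence shift, positive overall ratio signal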
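Assay system: TRPC4beta/mu-opioid receptor HEK293 cell line; compound dosing: single concentration per test compound; detection: Fluo4 Ca2+ flux fluorescence; evaluation: per-well B score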
TRPC4 PAM – TRPC4 (mouse) allosteric potentiation; Q9QUQ5; HEK293 TRPC4beta/mu-opioid, DAMGO EC20, Fluo-4 Ca2+ flux; stronger effect = higher value; B-score at 10 µM; 0.42% of 310,000 active; AID 2227;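 active = B-score of calcium response area above 5 SD of library B-scores, with initial fluorescence ratio within 5 SD of library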;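 note: B-score of integrated fluorescence ratio over time as area under calcium response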
TRPC4 spec 2 – mouse TRPC4 off-target activity of TRPC6 inhibitors, second screen | HEK293 TRPC4/MOR, membrane potential dye fluorescence; channel activated by saturating DAMGO dose | inhibition, % at 10 µM | AID 2776 | shares compounds with TRPC6 inhibitor | 42% of 920 active;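 active = compounds whose fluorescence signal differed from control wells by over 3 SD, either direction, in both duplicate plates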
TRPC4 spec – mouse TRPC4 off-target activity of TRPC6 inhibitors. 61% of 920 active. activity change, negative = inhibition, % at 10 µM. HEK293 TRPC4/mu-opioid, membrane potential fluorescence. shares compounds with TRPC6 inhibitor;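 active = rise or fall in signal beyond 3 SD of buffer-only wells in both replicate plates, either sign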;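 note: integrated kinetic ratio of fluorescence range over baseline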
HEK293 MPD ctr 2-1 – parental HEK293 nonspecific activity of TRPC6 inhibitors, second screen; 31% of 920 active; signal change vs control, % at 10 µM; shares compounds with TRPC6 inhibitor; parental HEK293 membrane potential dye fluorescence; maximal acetylcholine challenge after compound addition;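 active = membrane potential signal moving either way by over 3 SD of the maximum-effect control, in both duplicate plates, meaning non-specific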
HEK293 MPD ctr-1 – checks TRPC6 inhibitor effects in parental HEK293 cells; shares compounds with TRPC6 inhibitor; parental HEK293 membrane potential dye fluorescence; membrane potential signal change, % at 10 µM; 60% of 920 active;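 active = membrane potential signal shifting up or down by more than 3 SD of buffer-only wells, on both duplicate plates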
HEK293 MPD ctr-2 – parental HEK293 nonspecific activity of TRPC6 modulators | membrane potential dye fluorescence | membrane potential signal change, % at 10 µM | 51% of 2,400 active | shares compounds with TRPC6 inhibitor;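 active = membrane potential signal moves up or down beyond 5 SD from buffer-only wells, on both duplicate plates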
HEK293 MPD ctr 2-2 – second counter-screen for TRPC6 modulators: effect in parental HEK293 cells; AID 488926; 14% of 2,400 active; shares compounds with TRPC6 inhibitor; membrane potential dye fluorescence; after compound, maximal acetylcholine stimulation; inhibition, % at 10 µM;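 active = membrane potential signal drops by more than 5 SD from the mean control signal, in both duplicate plates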;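 note: plate controls were acetylcholine ECmax control wells for no effect and buffer only wells for full effect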
TRPC4/MOR mod – selectivity of TRPC6 modulators against mouse TRPC4. 69% of 2,400 active. HEK293 TRPC4/mu-opioid, membrane potential fluorescence. shares compounds with TRPC6 inhibitor. percent change from control (negative = decrease, positive = increase), % at 10 µM;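 active = membrane potential signal moved up or down beyond 5 SD of buffer control wells, in both duplicate plates, actives on both sides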;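 note: plate controls were assay buffer wells for no effect and DAMGO maximal-effect wells for full effect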
TRPC4 ctr inh 2 – second check of whether TRPC6 modulators also affect mouse TRPC4; shares compounds with TRPC6 inhibitor; HEK293 TRPC4/mu-opioid, membrane potential dye fluorescence; stimulated with maximal-effect DAMGO; inhibition, % at 10 µM; 55% of 2,400 active; AID 488928;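 active = drop in membrane potential signal beyond 5 SD of the control wells in both duplicate plates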;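 note: TRPC4 counter screen for TRPC6 hits run under conditions tuned for TRPC6 not TRPC4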
TRPC6 block conf – confirmation of mouse TRPC6 inhibitors; HEK293-TRPC6, membrane potential dye, ACh-evoked depolarization; 43% of 3,300 active; inhibition, % at 10 µM; shares compounds with TRPC6 inhibitor;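 active = fluorescence ratio falls more than 5 SD below the full-stimulation control mean, in both duplicate runs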;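 note: integrated fluorescence ratio of peak minus minimum over baseline after agonist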
TRPC6 act conf – mouse TRPC6 activator confirmation; shares compounds with TRPC6 inhibitor; HEK293-TRPC6 membrane potential dye fluorescence, FDSS; activation, % at 10 µM; 11% of 2,800 active; AID 488961;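 active = ratio signal rise beyond 5 SD above unstimulated control wells' mean, seen in both duplicate runs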;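 note: plate controls were buffer EC0 wells for no effect and acetylcholine ECmax response for full effect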
An asterisk follows results filed as active; i = inactive; . = no result given. Rows were chosen to be rich in hits. Some 3% of all compounds tested hit in one or more screens of this group.

SMILES	TRPC4 agonist	TRPC6 activator	Kir21 inh	TRPC6 inhibitor	TRPC4 inh	TRPC4 PAM	HEK293 MPD ctr-2	HEK293 MPD ctr 2-2	TRPC4/MOR mod	TRPC4 ctr inh 2	TRPC6 block conf	TRPC6 act conf	others
Cc1ccc(NC(=O)C2CCCN2C(=O)NC2CCCCC2)cc1 (stereo not drawn)	i	i	0.07	i	i	i	.	.	.	.	.	.
Cc1cc(NCCCN2CCOCC2)n2nc(C)c(-c3ccccc3)c2n1	i	i	-0.66	-6.1*	i	i	-171%*	i	-31%*	38%*	i	i
O=C(c1ccco1)N1CCN(C(=O)c2ccccc2Oc2ccccc2)CC1	i	i	-1.6	-8.1*	i	i	.	.	.	.	62%*	.	TRPC4 spec 2=i;TRPC4 spec=13%*;HEK293 MPD ctr 2-1=i;HEK293 MPD ctr-1=6.7%*
CC(C)(C)NC(=O)C(c1ccc(F)cc1)N(Cc1ccco1)C(=O)CCC(=O)Nc1ccccn1 (stereo not drawn)	i	i	0.16	-6*	i	i	354%*	i	78%*	i	i	.
Cc1nc2cc(C(F)(F)F)ccc2n1C1CCN(CC(=O)N2CCOCC2)CC1	i	i	0.58	-5.2*	i	i	i	i	i	i	i	i
COc1ccc(S(=O)(=O)N2CCOCC2)cc1NC(=O)Cc1coc2cc(C)c(C)cc12	i	i	0.02	i	i	i	.	.	.	.	.	.
CC(C)(C)c1ccc(S(=O)(=O)N2CCC(N3CCCCC3)CC2)cc1	i	20*	-2.5	i	i	i	238%*	i	41%*	36%*	i	122%*
Cc1oc(-c2ccc(Cl)cc2)nc1CN1CCC(C(=O)N2CCc3ccccc3C2)CC1	i	14*	-1.8	i	i	15*	202%*	i	32%*	62%*	i	80%*
NCCNc1cc(N2CCCC2)ccc1[N+](=O)[O-]	i	i	0.12	-6.3*	i	i	-164%*	i	-31%*	70%*	58%*	i
CCOc1cc(C2Nc3cccc4cccc(c34)N2)ccc1O	i	i	0	-5.9*	i	i	-122%*	i	-28%*	57%*	41%*	i
Cc1ccc(S(=O)(=O)N2CCN(C(=O)c3ccccc3)CC2)cc1	i	15*	-0.05	-12*	i	i	i	i	i	i	66%*	98%*
Cc1ccc2[nH]cc(CCNC(=O)C3CCCO3)c2c1 (stereo not drawn)	i	i	-0.05	i	i	i	.	.	.	.	.	.
O=[N+]([O-])c1cccc(-c2csc(N/N=C/c3cccc(O)c3)n2)c1	i	i	0.58	i	i	i	.	.	.	.	.	.
O=C(COC(=O)c1cc(S(=O)(=O)N2CCOCC2)ccc1F)NCc1ccco1	i	i	0.67	-6.2*	i	i	i	i	i	i	i	i
CC(C)CCN1CCN(Cc2nc3ccccc3s2)CC1CCO (stereo not drawn)	i	i	1.2	i	i	i	.	.	.	.	.	.
OCCN1CCN(c2nc(NCc3ccco3)c3ccccc3n2)CC1	i	i	0.37	-6*	i	i	-228%*	i	-38%*	57%*	i	i
COc1ccccc1CN(C)CC(=O)Nc1ccc(Cl)cc1F	i	i	-2.3	i	i	i	.	.	.	.	.	.
CCCCNC(=O)NC1(C(F)(F)F)Oc2ccccc2O1	i	i	2.6	i	i	i	.	.	.	.	.	.
CN1CCN(Cc2nc3ccccc3c(=O)n2CC#N)CC1	i	i	-0.29	-6.9*	i	i	.	.	.	.	i	i	TRPC4 spec 2=i;TRPC4 spec=i;HEK293 MPD ctr 2-1=i;HEK293 MPD ctr-1=i
C=CC[n+]1c(/C=C/c2ccc(OC(C)=O)c(OC)c2)ccc2ccccc21	i	i	-0.06	-8*	i	i	-301%*	90%*	-57%*	65%*	64%*	i
O=C(CN1CCOCC1)N1c2ccccc2Sc2ccccc21	i	i	-0.33	i	i	i	.	.	.	.	.	.
O=C(COC(=O)c1cc(S(=O)(=O)N2CCCCC2)ccc1N1CCOCC1)c1ccc(F)cc1	i	i	-2.4	i	i	i	.	.	.	.	.	.
Cc1c(-c2ccccc2)[n+](=O)c2c(n1[O-])CCCC2	i	i	-0.95	i	i	i	.	.	.	.	.	.
CN(C)CCc1cc2c(c3c1ccc1ccccc13)OCO2	i	i	-11*	-5.2*	i	i	i	i	-10%*	47%*	i	i
CCOc1ccc(NC(=S)N(CCCN2CCCC2)Cc2cccn2Cc2ccc(Cl)cc2)cc1	i	i	-3	-5.2*	i	i	i	i	i	53%*	i	i
COc1cnc(-c2ccccn2)nc1Oc1cccc(Cl)c1	i	i	0.22	-5.5*	i	i	i	i	i	i	i	i

Screening results deposited in PubChem by Johns Hopkins Ion Channel Center.
